Inhibition data for 59 molecules are collected here from PubChem BioAssay AID488775 (The Scripps Research Institute Molecular Screening Center, 2010).

Activity calls are given as the source filed them.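 How the source made its calls: active means inhibition of the reporter signal above 10%; inactive means the rest.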

The assay has as its system GAL4DBD-VP16 transactivation domain fusion (Human herpesvirus 1 VP16). Description: GAL4-VP16 transactivation inhibitors, confirmation, counter-screen for LRH1 inverse agonist project, cell-based, luminescence, HEK293T, powder samples (AID 488775). To be noted: HEK293T GAL4-VP16 UAS-luciferase reporter, 18-24 h; at 5 µM; hits give high values. The method in brief:
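System: HEK293T cells with GAL4–VP16 fusion and UAS-luciferase reporter; Measured by: luciferase reporter luminescence; Read-out: percent inhibition from averaged fold change relative to DMSO vehicle wells.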
In general terms: Counterscreens check selectivity or assay interference.

For `O=c1cc(N2CCN(c3nccc4occc34)CC2)[nH]c(=O)n1C1CCCCC1`, the inhibition (usually the drop in the measured response relative to a control, in per cent) is -4% (inactive).
As for `CC1CCN(c2cc(=O)n(Cc3ccc(F)cc3)c(=O)[nH]2)CC1`, the inhibition is -7% (inactive).
As for `O=c1cc(N2CCN(c3cccc(C(F)(F)F)c3)CC2)[nH]c(=O)n1C1CCCCC1`, the figure is -6% (inactive); as for `O=c1cc(N2CCN(c3ccnc4cc(Cl)ccc34)CC2)[nH]c(=O)n1C1CCCCC1`, 7% (inactive).
With `O=c1cc(N2CCN(c3ccccn3)CC2)[nH]c(=O)n1C1CCCCC1` the figure was -8% (inactive); with `CCn1c(=O)cc(N2CCN(Cc3ccccc3)CC2)[nH]c1=O`, -10% (inactive).
`O=c1cc(N2CCN(c3ccccc3C(F)(F)F)CC2)[nH]c(=O)n1C1CCCCC1`: the inhibition is 14%.
As for `O=c1cc(N2CCN(c3cccc(C(F)(F)F)c3)CC2)n(Cc2ccccc2)c(=O)n1C1CCCCC1`, the figure is -1% (inactive).
`O=c1cc(N2CCN(C(c3ccccc3)c3ccccc3)CC2)[nH]c(=O)n1C1CCCCC1`: the inhibition is 11% (inactive).
On to `O=c1cc(N2CCN(c3ccccc3)CC2)[nH]c(=O)n1C1CCCCC1`, for which the inhibition was -16% (inactive).
On to `O=c1cc(N2CCN(c3cccc(Cl)n3)CC2)[nH]c(=O)n1C1CCCCC1`, for which the inhibition was -7% (inactive).
Turning to `O=c1cc(N2CCN(c3cccc(Cl)c3)CC2)[nH]c(=O)n1C1CCCCC1`, the inhibition was 1% (inactive).
As for `O=c1cc(N2CCN(c3nc(-c4ccccc4)ns3)CC2)[nH]c(=O)n1C1CCCCC1`, the figure is -27% (inactive); as for `Cn1c(=O)cc(N2CCN(c3cccc(Cl)c3)CC2)[nH]c1=O`, -1% (inactive).
For the molecule `O=c1cc(N2CCN(c3cccc(C(F)(F)F)c3)CC2)[nH]c(=O)n1-c1ccccc1`, the inhibition was -3% (inactive).
Take `O=c1cc(N2CCN(CCN3CCOCC3)CC2)[nH]c(=O)n1C1CCCCC1`: the inhibition was 26%.
With `C=CCn1c(N2CCN(c3cccc(C(F)(F)F)c3)CC2)cc(=O)n(C2CCCCC2)c1=O` the figure was 20%; with `CCOC(=O)N1CCN(c2cc(=O)n(C3CCCCC3)c(=O)[nH]2)CC1`, -6% (inactive); with `O=c1cc(N2CCN(c3ccccc3)CC2)[nH]c(=O)n1Cc1ccc(F)cc1`, -5% (inactive).
Regarding `O=c1cc(N2CCN(c3cc(C(F)(F)F)ccn3)CC2)[nH]c(=O)n1C1CCCCC1`, the inhibition is -12% (inactive).
As for `CCn1c(=O)cc(N2CCN(C(=O)c3ccco3)CC2)[nH]c1=O`, the figure is 0% (inactive); as for `CCn1c(=O)cc(N2CCN(c3cccc(C(F)(F)F)c3)CC2)[nH]c1=O`, 1% (inactive).
As for `COC(=O)C1CCN(c2cc(=O)n(C3CCCCC3)c(=O)[nH]2)CC1`, the figure is -12% (inactive).
Turning to `O=C(c1ccccc1)N1CCN(c2cc(=O)n(C3CCCCC3)c(=O)[nH]2)CC1`, the inhibition was 8% (inactive).
As for `O=c1cc(N2CCN(C3CCCCC3)CC2)[nH]c(=O)n1C1CCCCC1`, the figure is 0% (inactive).
As for `CC1CCN(c2cc(=O)n(C3CCCCC3)c(=O)[nH]2)CC1`, the figure is 6% (inactive); as for `O=c1cc(N2CCOCC2)[nH]c(=O)n1C1CCCCC1`, 9% (inactive); as for `O=c1cc(N2CCN(c3cccc(C(F)(F)F)c3)CC2)[nH]c(=O)n1Cc1ccccc1`, 6% (inactive).
With `Cc1cc(C)cc(N2CCN(c3cc(=O)n(C4CCCCC4)c(=O)[nH]3)CC2)c1` the figure was -6% (inactive); with `CCn1c(=O)cc(N2CCN(c3ccccc3)CC2)[nH]c1=O`, -7% (inactive); with `O=c1cc(N2CCN(c3ccc(F)cc3F)CC2)[nH]c(=O)n1C1CCCCC1`, 26%.
Take `CCN1CCN(c2cc(=O)n(C3CCCCC3)c(=O)[nH]2)CC1`: the inhibition is 0% (inactive).
With `Cc1ccc(Cl)cc1N1CCN(c2cc(=O)n(C3CCCCC3)c(=O)[nH]2)CC1` the figure was 0% (inactive); with `O=c1cc(N2CCN(Cc3ccc4c(c3)OCO4)CC2)[nH]c(=O)n1C1CCCCC1`, -5% (inactive).
With `O=c1cc(N2CCN(c3cccc(C(F)(F)F)n3)CC2)[nH]c(=O)n1C1CCCCC1` the figure was 3% (inactive); with `O=c1cc(N2CCN(Cc3ccc(Cl)cc3)CC2)[nH]c(=O)n1C1CCCCC1`, -4% (inactive).
With `O=c1cc(N2CCN(c3ccccc3Cl)CC2)[nH]c(=O)n1C1CCCCC1` the figure was 1% (inactive).
`O=c1cc(N2CCN(c3ccc(C(F)(F)F)cc3)CC2)[nH]c(=O)n1C1CCCCC1`: the inhibition is -5% (inactive).
As for `O=c1cc(N2CCN(c3cccc(Cl)c3Cl)CC2)[nH]c(=O)n1C1CCCCC1`, the figure is -5% (inactive); as for `COc1ccc(N2CCN(c3cc(=O)n(C4CCCCC4)c(=O)[nH]3)CC2)cc1`, 1% (inactive); as for `CCn1c(=O)cc(N2CCN(c3ccc(F)cc3)CC2)[nH]c1=O`, -7% (inactive).
With `N#CCn1c(N2CCN(c3cccc(C(F)(F)F)c3)CC2)cc(=O)n(C2CCCCC2)c1=O` the figure was 2% (inactive); with `C=CCn1c(=O)cc(N2CCN(c3cccc(C(F)(F)F)c3)CC2)[nH]c1=O`, 1% (inactive); with `CC(C)Cn1c(=O)cc(N2CCN(c3cccc(C(F)(F)F)c3)CC2)[nH]c1=O`, 8% (inactive).
In the case of `O=c1cc(N2CCN(c3cc(Cl)cc(Cl)c3)CC2)[nH]c(=O)n1C1CCCCC1`, the inhibition is 1% (inactive).
Consider `Cn1c(=O)cc(N2CCN(c3ccc(F)cc3)CC2)[nH]c1=O`, for which the inhibition was -13% (inactive).
`Cc1ccc(C)n1CCN1CCN(c2cc(=O)n(C3CCCCC3)c(=O)[nH]2)CC1`: the inhibition was 17%.
In the case of `O=C(c1ccco1)N1CCN(c2cc(=O)n(C3CCCCC3)c(=O)[nH]2)CC1`, the inhibition is 17%.
As to `O=c1cc(N2CCN(c3cccc(Cl)c3)CC2)[nH]c(=O)[nH]1`, the inhibition is 3% (inactive).
With `O=c1cc(N2CCCC2)[nH]c(=O)n1C1CCCCC1` the figure was -6% (inactive).
With `O=c1cc(N2CCN(c3ccc(F)cc3)CC2)[nH]c(=O)n1C1CCCCC1` the figure was -9% (inactive); with `O=c1cc(N2CCN(c3ncccc3C(F)(F)F)CC2)[nH]c(=O)n1C1CCCCC1`, 13%.
Consider `CCn1c(=O)cc(N2CCN(c3cccc(Cl)c3)CC2)[nH]c1=O`, for which the inhibition was 5% (inactive).
Consider `O=c1cc(N2CCN(c3cccc(Br)c3)CC2)[nH]c(=O)n1C1CCCCC1`, for which the inhibition was -4% (inactive).
Consider `O=c1cc(N2CCCCC2)[nH]c(=O)n1C1CCCCC1`, for which the inhibition is 0% (inactive).
As for `C=CCN1CCN(c2cc(=O)n(C3CCCCC3)c(=O)[nH]2)CC1`, the figure is -48% (inactive); as for `O=c1cc(N2CCC(Cc3ccccc3)CC2)[nH]c(=O)n1C1CCCCC1`, 26%.
For `O=c1cc(N2CCN(c3ncccc3Cl)CC2)[nH]c(=O)n1C1CCCCC1`, the inhibition is 16%.
As for `O=c1cc(N2CCc3ccccc32)[nH]c(=O)n1C1CCCCC1`, the figure is -11% (inactive).
